# Published values of several laboratories.
# Lines come from different studies, so protocols differ.
# Observed: cell growth or viability
SMILES,cell line,technique,concentration,time,notes,measurement,value
COc1ccc(CNC[C@](O)(COCc2ccc(OC)cc2)[C@@H]2CC[C@@H](C)C[C@H]2OCc2ccc(OC)cc2)cc1,MCF7,MTT,30 µM,72 h,,inhibition,101%
COc1cc2c3c(n(CCCN4CCOCC4)c(=O)c2cc1OC)-c1nc2c(cc1C3=O)OCO2,THP-1,MTS,,72 h,,IC50,1.32 µM
C=CC(=O)NC1CCN(c2ncc3ncnc(Nc4ccc(Oc5ccc6c(c5)ncn6C)c(C)c4)c3n2)CC1,C-33-A,,,,,EC50,0.116 µM
CC(=NNC(=O)c1ccc(N)cc1)c1ccc(Nc2nnc(-c3ccc(Cl)cc3)c3ccccc23)cc1,MCF7,MTT,0.625 µM,,,cell death,56%
C[C@@H]1CC[C@@H]([C@](C)(O)Cn2cnc3ccccc32)[C@H](OCc2ccccc2)C1,MCF7,MTT,10 µM,72 h,,inhibition,51%
O=C(C=Cc1ccccc1)Nc1ccc(Oc2nnc(-c3ccc(Cl)cc3)c3ccccc23)cc1,MCF7,MTT,10 µM,,,cell death,91.9%
C=C(COCc1ccc(F)cc1)[C@@H]1CC[C@@H](C)C[C@H]1OCc1ccc(F)cc1,MCF7,MTT,30 µM,72 h,,inhibition,46.2%
CCOC(=O)c1nn(-c2cccc(Cl)c2)/c(=N/N=C(\C)c2ccc(NC(=O)c3ccc(Cl)cc3)cc2)s1,MCF7,MTT,0.156 µM,,,viability,21.9%
COc1ccccc1CNC[C@@](C)(O)[C@@H]1CC[C@@H](C)C[C@H]1OCc1ccccc1,MCF7,MTT,10 µM,72 h,,inhibition,46.9%
O=C(Nc1ccccc1)Nc1ccc(Oc2nnc(-c3ccc(Cl)cc3)c3ccccc23)cc1,MCF7,MTT,2.5 µM,,,cell death,96.7%
C[C@@H]1CC[C@@H]([C@@](O)(CNCc2ccccc2)COCc2ccccc2)[C@H](OCc2ccccc2)C1,MCF7,MTT,30 µM,72 h,,inhibition,96.4%
CC(=O)Nc1ccc(/C(C)=N/N=c2\sc(C(C)=O)nn2-c2ccc(C)cc2)cc1,MCF7,MTT,5 µM,,,viability,21.2%
COc1cc2c3c(n(CCCNC(C)C)c(=O)c2cc1OC)-c1nc2c(cc1C3=O)OCO2,THP-1,MTS,,72 h,,IC50,0.602 µM
S=C(Nc1ccccc1)Nc1ccc(Oc2nnc(-c3ccc(Cl)cc3)c3ccccc23)cc1,MCF7,MTT,10 µM,,,cell death,97.2%
CCN1[C@@H](C(=O)NC23CCC(C(=O)O)(CC2)CC3)[C@H](c2cccc(Cl)c2F)[C@]2(C(=O)Nc3cc(Cl)ccc32)C12CCCCC2,SJSA-1,resazurin,,72 h,,IC50,0.106 µM
CC(=NNC(=O)c1ccccc1Cl)c1ccc(Nc2nnc(-c3ccc(Cl)cc3)c3ccccc23)cc1,MCF7,MTT,5 µM,24 h,,viability,8.28%
COc1ccc(CNC[C@](O)(COCc2ccc(F)cc2)[C@@H]2CC[C@@H](C)C[C@H]2OCc2ccc(F)cc2)cc1,MCF7,MTT,30 µM,72 h,,inhibition,98.4%
C=C(F)C(=O)N1CCN(c2nc(OC[C@@H]3CCCN3C)nc3c2CCN(c2cccc4cccc(Cl)c24)C3)C[C@@H]1CC#N,SW-620,ATP luminescence,,,3D culture,IC50,> 1 µM
C[C@@H]1CC[C@@H]([C@](C)(O)CNCc2cccc(F)c2)[C@H](OCc2ccccc2)C1,MCF7,MTT,30 µM,72 h,,inhibition,95.6%
COc1cc2c3c(n(CCCNCCO)c(=O)c2cc1OC)-c1nc2c(cc1C3=O)OCO2,AMO1,MTS,,72 h,,IC50,0.461 µM
C[C@@H]1CC[C@@H]([C@@](O)(CNCc2ccccc2)COCc2ccc(F)cc2)[C@H](OCc2ccc(F)cc2)C1,MCF7,MTT,10 µM,72 h,,inhibition,96.2%
CC(=O)c1nn(-c2ccccc2Cl)/c(=N/N=C(\C)c2ccc(NC(=O)c3ccccc3)cc2)s1,MCF7,MTT,2.5 µM,,,viability,6.21%
COc1cc2c3c(n(CCCn4ccnc4)c(=O)c2cc1OC)-c1nc2c(cc1C3=O)OCO2,AMO1,MTS,,72 h,,IC50,0.804 µM
CC(=NNC(=O)c1ccccc1)c1ccc(Nc2nnc(-c3ccc(Cl)cc3)c3ccccc23)cc1,MCF7,MTT,10 µM,,,cell death,94.1%
CC(=O)c1nn(-c2ccc(C)cc2)/c(=N/N=C(\C)c2ccc(NC(=O)c3ccccc3)cc2)s1,MCF7,MTT,1.25 µM,,,viability,5.3%
CC(=O)Nc1ccc(Oc2nnc(-c3ccc(Cl)cc3)c3ccccc23)cc1,MCF7,MTT,10 µM,24 h,,viability,5.75%
Cc1c(C(=O)O)ccc2c3n(nc12)[C@@H]1[C@H](C3)N(CC2CC2)[C@@]2(C(=O)Nc3cc(Cl)ccc32)[C@H]1c1cccc(Cl)c1F,A204,,,,,GI50,0.00028 µM
O=C(Nc1ccc(Oc2nnc(-c3ccc(Cl)cc3)c3ccccc23)cc1)c1cccc([N+](=O)[O-])c1,MCF7,MTT,2.5 µM,24 h,,viability,4.87%
CCOC(=O)c1nn(-c2cccc(Cl)c2)/c(=N/N=C(\C)c2ccc(NC(=O)c3ccccc3)cc2)s1,MCF7,MTT,0.312 µM,,,viability,6.34%
